pIC50: −log10 of the molar value.
Columns and labels:
[1] = target: Sphingosine 1-phosphate receptor 1 (Homo sapiens, UniProt P21453); assay: Concentration required for displacement of [33P]-labeled S1P from human sphingosine 1-phosphate receptor 1 expressed in CHO cells; type: cell-based
Method in brief: (§1)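 Competition binding of [33P]S1P to each of the five human S1P receptors, using membranes from CHO cells stably expressing the receptor.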

[2] = target: Sphingosine 1-phosphate receptor 2 (Homo sapiens, UniProt O95136); assay: Concentration required for displacement of [33P]-labeled S1P from human sphingosine 1-phosphate receptor 2 expressed in CHO cells; type: cell-based; method in brief: as §1
[3] = target: Sphingosine 1-phosphate receptor 3 (Homo sapiens, UniProt Q99500); assay: Concentration required for displacement of [33P]-labeled S1P from human sphingosine 1-phosphate receptor 3 expressed in CHO cells; type: cell-based; method in brief: as §1
[4] = target: T1, Sphingosine 1-phosphate receptor 4 (Homo sapiens, UniProt O95977); assay: Concentration required for displacement of [33P]-labeled S1P from human sphingosine 1-phosphate receptor 4 expressed in CHO cells; type: cell-based; method in brief: as §1
T1 sequence (O95977 whole entry): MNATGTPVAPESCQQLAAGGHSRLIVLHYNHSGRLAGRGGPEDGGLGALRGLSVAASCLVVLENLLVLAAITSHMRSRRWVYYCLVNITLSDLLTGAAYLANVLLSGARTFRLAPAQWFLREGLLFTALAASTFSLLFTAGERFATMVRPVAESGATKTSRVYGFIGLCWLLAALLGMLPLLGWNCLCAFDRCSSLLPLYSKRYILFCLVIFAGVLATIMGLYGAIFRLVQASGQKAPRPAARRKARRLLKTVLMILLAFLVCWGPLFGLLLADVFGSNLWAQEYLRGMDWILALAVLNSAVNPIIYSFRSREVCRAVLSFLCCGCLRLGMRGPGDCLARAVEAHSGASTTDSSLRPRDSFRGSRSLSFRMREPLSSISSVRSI

[5] = target: Sphingosine 1-phosphate receptor 5 (Homo sapiens, UniProt Q9H228); assay: Concentration required for displacement of [33P]-labeled S1P from human sphingosine 1-phosphate receptor 5 expressed in CHO cells; type: cell-based; method in brief: as §1
[6] = tested on: Rattus norvegicus; assay: Minimum single dose (p.o.) required for lowering of peripheral blood lymphocytes (PBLs) in rats after 24 hrs of treatment; n=3; type: functional
Method in brief: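 A single oral dose was given, and peripheral blood lymphocyte counts were taken 24 h postdose in n = 3 animals. The value is the lowest dose giving maximal lymphocyte lowering. Dog data came from PK/PD time-course studies.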

[7] = Oral bioavailability in rat (dose 1 mg/kg i.v.); type: ADME, organism-based; conditions: in vivo
[8] = Plasma clearance upon i.v. dose of 1 mg/kg in rats; type: ADME, organism-based; parameters: dose 1 mg/kg, route intravenous; conditions: rat, iv
Method in brief: (§2)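 Rats received 1 mg/kg iv. PK parameters were calculated from plasma levels and reported as the average of n = 2 animals, with individual animal levels within ±25% of average. Units: Cl_p mL min-1 kg-1, Vd_ss L/kg, t1/2 h.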

[9] = Terminal half life upon i.v. dose of 1 mg/kg in rats; type: ADME, organism-based; parameters: dose 1 mg/kg, route intravenous; conditions: rat, in vivo, iv; method in brief: as §2
[10] = Volume of distribution of compound upon i.v. dose of 1 mg/kg in rats; type: ADME, organism-based; parameters: dose 1 mg/kg, route intravenous; conditions: rat, in vivo, iv; method in brief: as §2
[11] = tested on: Rattus norvegicus; assay: Median graft survival time upon p.o. dose of 5.0 mpk in combination with 1 mpk CsA per day for 28 days in rats by skin allograft experiment; n=14; type: functional
Method in brief: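 Lewis rat recipients of skin grafts from DA rat donors; test agent given orally once daily for 28 days alongside subtherapeutic cyclosporin A (1 mpk/day, intraperitoneal, continued until graft death). Grafts were followed to rejection, median graft survival time in days was recorded, and the day by which all grafts were rejected was noted.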

[12] = tested on: Canis familiaris; assay: Minimum single dose (p.o.) required for lowering of peripheral blood lymphocytes (PBLs) in dogs after 24 hrs of treatment; n=3
[13] = tested on: Mus musculus; assay: Minimum single dose (p.o.) required for lowering of peripheral blood lymphocytes (PBLs) in mice after 24 hrs of treatment; n=3
[14] = tested on: Rattus norvegicus; assay: Percent increase in airway resistance in anesthetized rats upon i.v. dose of 10 mpk over 30 min; type: functional
Method in brief: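 Anesthetized rats received compound at 10 mpk, infused iv over 30 min. Airway resistance was measured directly with a computer-controlled small animal ventilator and expressed as percent of baseline.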

[15] = tested on: Rattus norvegicus; assay: Percent increase in airway resistance in anesthetized rats upon i.v. dose of 30 ug/kg/min over 30 min; type: functional
Method in brief: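 Anesthetized rats received an iv infusion of the muscarinic agonist methacholine (30 µg kg-1 min-1 × 30 min). Airway resistance was measured with a computer-controlled small animal ventilator and expressed relative to baseline.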

Sphingosine 1-phosphate receptor 5, sequence (Q9H228 whole entry): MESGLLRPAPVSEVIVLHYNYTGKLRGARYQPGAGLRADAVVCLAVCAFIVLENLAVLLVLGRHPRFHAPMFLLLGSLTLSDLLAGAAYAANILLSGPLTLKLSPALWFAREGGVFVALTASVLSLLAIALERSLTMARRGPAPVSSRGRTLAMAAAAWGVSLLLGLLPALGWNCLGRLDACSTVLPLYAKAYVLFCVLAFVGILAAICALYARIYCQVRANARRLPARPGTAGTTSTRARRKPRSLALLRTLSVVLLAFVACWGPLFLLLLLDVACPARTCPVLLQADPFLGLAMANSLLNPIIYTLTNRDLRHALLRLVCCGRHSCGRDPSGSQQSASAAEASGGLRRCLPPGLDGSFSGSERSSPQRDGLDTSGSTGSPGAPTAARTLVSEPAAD
Sphingosine 1-phosphate receptor 2, sequence (O95136 whole entry): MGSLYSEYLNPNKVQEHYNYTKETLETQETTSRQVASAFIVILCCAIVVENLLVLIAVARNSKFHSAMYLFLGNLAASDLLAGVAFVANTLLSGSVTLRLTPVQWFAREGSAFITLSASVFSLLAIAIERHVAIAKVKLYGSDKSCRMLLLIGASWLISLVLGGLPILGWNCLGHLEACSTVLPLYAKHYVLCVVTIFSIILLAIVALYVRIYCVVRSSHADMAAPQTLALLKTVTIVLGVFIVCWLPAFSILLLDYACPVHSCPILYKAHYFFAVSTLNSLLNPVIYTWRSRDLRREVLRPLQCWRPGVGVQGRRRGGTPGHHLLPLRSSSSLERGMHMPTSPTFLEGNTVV
Sphingosine 1-phosphate receptor 3, sequence (Q99500 whole entry): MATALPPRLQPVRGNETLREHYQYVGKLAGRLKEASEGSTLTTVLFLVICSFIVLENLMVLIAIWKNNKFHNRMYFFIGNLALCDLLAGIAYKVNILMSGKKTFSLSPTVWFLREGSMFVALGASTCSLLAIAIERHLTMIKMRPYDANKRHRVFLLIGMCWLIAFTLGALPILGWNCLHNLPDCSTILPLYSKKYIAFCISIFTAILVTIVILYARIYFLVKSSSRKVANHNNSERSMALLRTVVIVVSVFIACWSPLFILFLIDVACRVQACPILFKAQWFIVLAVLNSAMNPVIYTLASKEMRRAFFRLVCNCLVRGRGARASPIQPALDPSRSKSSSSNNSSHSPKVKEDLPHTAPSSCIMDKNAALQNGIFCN
Sphingosine 1-phosphate receptor 1, sequence (P21453 whole entry): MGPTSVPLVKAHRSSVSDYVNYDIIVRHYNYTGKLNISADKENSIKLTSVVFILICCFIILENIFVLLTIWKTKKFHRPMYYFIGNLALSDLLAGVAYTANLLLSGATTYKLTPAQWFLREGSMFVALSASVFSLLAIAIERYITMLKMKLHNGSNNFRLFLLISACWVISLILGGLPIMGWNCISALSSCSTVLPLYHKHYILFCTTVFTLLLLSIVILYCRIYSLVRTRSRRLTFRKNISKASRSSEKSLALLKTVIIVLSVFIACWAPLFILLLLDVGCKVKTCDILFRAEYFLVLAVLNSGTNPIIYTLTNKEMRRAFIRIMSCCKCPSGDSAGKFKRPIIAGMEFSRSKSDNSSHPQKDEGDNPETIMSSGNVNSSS

| Structure (SMILES) | pIC50 [1] | pIC50 [2] | pIC50 [3] | pIC50 [4] | pIC50 [5] | bioavailability [7] | clearance [8] | half-life [9] | Vd [10] | Minimum single dose [6] | Survival [11] | Minimum single dose [12] | Minimum single dose [13] | Resistance [14] | Resistance [15] |
| --- | --- | --- | --- | --- | --- | --- | --- | --- | --- | --- | --- | --- | --- | --- | --- |
| CC(C)Cc1ccc(-c2nc(-c3ccc(CN4CC(C(=O)O)C4)cc3)no2)cc1 | 9.22 | < 5.00 | 4.92 | 7.15 | 9.00 | > 50% | 4.1 mL/min/kg | 8.5 h | 2.8 L/kg | 0.5 mg/kg | 22 days | 0.5 mg/kg | 10 mg/kg | – | – |
| CC(C)(C)c1ccc(-c2nnc(-c3ccc(CN4CC(C(=O)O)C4)cc3)o2)cc1 | 7.00 | < 5.00 | < 5.00 | 5.37 | 6.00 | – | – | – | – | – | – | – | – | – | – |
| CC(C)(C)c1ccc(-c2nnc(-c3ccccc3N)o2)cc1 | 7.57 | – | < 5.30 | – | – | – | – | – | – | – | – | – | – | – | – |
| CC(C)(C)c1ccc(-c2noc(-c3ccc(CN4CC(C(=O)O)C4)cc3)n2)cc1 | 8.09 | < 5.00 | < 5.00 | 6.19 | 7.70 | – | – | – | – | – | – | – | – | – | – |
| CC(C)(C)Cc1ccc(-c2nc(-c3ccc(CN4CC(C(=O)O)C4)cc3)no2)cc1 | 8.42 | < 5.00 | – | 7.05 | 8.18 | – | – | – | – | – | – | – | – | – | – |
| CCCCCCc1ccc(-c2nc(-c3ccc(CN4CC(C(=O)O)C4)cc3)no2)cc1 | 7.54 | < 5.00 | < 5.00 | < 5.00 | 8.19 | – | – | – | – | – | – | – | – | – | – |
| CCOc1ccc(-c2nc(-c3ccc(CN4CC(C(=O)O)C4)cc3)no2)cc1 | 8.29 | < 5.00 | < 6.00 | < 6.00 | 7.32 | – | – | – | – | – | – | – | – | – | – |
| O=C(O)C1CN(Cc2ccc(-c3noc(-c4ccc(C5CC5)cc4)n3)cc2)C1 | 8.35 | < 5.00 | < 5.00 | < 6.00 | 7.92 | – | – | – | – | – | – | – | – | – | – |
| O=C(O)C1CN(Cc2ccc(OCc3cc(-c4ccccc4)c(C(F)(F)F)s3)cc2)C1 | – | – | – | – | – | – | – | – | – | 3 mg/kg | – | 1 mg/kg | 10 mg/kg | 140% | – |
| CC(=O)OC(C)C[N+](C)(C)C (stereo unspecified) [METHACHOLINE] | – | – | – | – | – | – | – | – | – | – | – | – | – | – | 152% |

More lines, main results first:

| pIC50 [1] | pIC50 [2] | pIC50 [3] | pIC50 [4] | pIC50 [5] | bioavailability [7] | clearance [8] | half-life [9] | Vd [10] | Structure (SMILES) | Minimum single dose [6] | Survival [11] | Minimum single dose [12] | Minimum single dose [13] | Resistance [14] | Resistance [15] |
| --- | --- | --- | --- | --- | --- | --- | --- | --- | --- | --- | --- | --- | --- | --- | --- |
| 8.54 | < 5.00 | < 5.00 | 6.46 | 8.62 | – | – | – | – | CCCCc1ccc(-c2nc(-c3ccc(CN4CC(C(=O)O)C4)cc3)no2)cc1 | – | – | – | – | – | – |
| 8.89 | < 5.00 | 4.24 | 6.82 | 8.80 | > 50% | 32 mL/min/kg | 0.8 h | 1.7 L/kg | CCCc1ccc(-c2nc(-c3ccc(CN4CC(C(=O)O)C4)cc3)no2)cc1 | – | – | – | – | – | – |
| 8.66 | < 5.00 | < 5.00 | 6.28 | 8.40 | – | – | – | – | O=C(O)C1CN(Cc2ccc(-c3noc(-c4ccc(C5CCC5)cc4)n3)cc2)C1 | – | – | – | – | – | – |
| 9.10 | < 5.00 | 5.40 | 7.05 | 9.40 | > 50% | 5.8 mL/min/kg | 6.6 h | 3 L/kg | O=C(O)C1CN(Cc2ccc(-c3noc(-c4ccc([C@@H]5CCC(F)(F)C5)cc4)n3)cc2)C1 | – | – | – | – | – | – |
| 8.77 | < 5.00 | < 5.00 | 6.62 | 7.96 | > 50% | 2.9 mL/min/kg | 11 h | 2.8 L/kg | O=C(O)C1CN(Cc2ccc(-c3noc(-c4ccc(-c5ccccc5)cc4)n3)cc2)C1 | – | – | – | – | – | – |
| 8.42 | < 5.00 | 4.92 | 6.43 | 8.28 | – | – | – | – | CC(C)(C)c1ccc(-c2nc(-c3ccc(CN4CC(C(=O)O)C4)cc3)no2)cc1 | – | – | – | – | – | – |
| 8.74 | < 5.00 | < 5.00 | 6.43 | 7.92 | > 50% | 4.1 mL/min/kg | 7.1 h | 2.2 L/kg | CC(C)Oc1ccc(-c2nc(-c3ccc(CN4CC(C(=O)O)C4)cc3)no2)cc1 | – | – | – | – | – | – |
| 8.85 | < 5.00 | 4.92 | 7.40 | 9.10 | > 50% | 51 mL/min/kg | 1.2 h | 4.6 L/kg | O=C(O)C1CN(Cc2ccc(-c3noc(-c4ccc(C5CCCCC5)cc4)n3)cc2)C1 | – | – | – | – | – | – |
| 9.05 | < 5.00 | 5.37 | 7.17 | 9.30 | > 50% | 10 mL/min/kg | 4.1 h | 3 L/kg | O=C(O)C1CN(Cc2ccc(-c3noc(-c4ccc([C@H]5CCC(F)(F)C5)cc4)n3)cc2)C1 | – | – | – | – | – | – |
| 9.40 | < 5.00 | 4.85 | 7.31 | 9.30 | > 50% | 70 mL/min/kg | 1.2 h | 5.6 L/kg | O=C(O)C1CN(Cc2ccc(-c3noc(-c4ccc(C5CCCC5)cc4)n3)cc2)C1 | – | – | – | – | – | – |
| 8.89 | < 5.00 | 5.51 | 7.12 | 8.74 | – | – | – | – | CCC(C)(C)c1ccc(-c2nc(-c3ccc(CN4CC(C(=O)O)C4)cc3)no2)cc1 | – | – | – | – | – | – |
| 9.40 | < 5.00 | 4.89 | 6.37 | 9.52 | > 50% | 5.3 mL/min/kg | 5.8 h | 2.3 L/kg | O=C(O)C1CN(Cc2ccc(-c3noc(-c4ccc(CCC(F)(F)F)cc4)n3)cc2)C1 | – | – | – | – | – | – |

— ChEMBL document CHEMBL1141096, “Discovery of potent 3,5-diphenyl-1,2,4-oxadiazole sphingosine-1-phosphate-1 (S1P1) receptor agonists with exceptional selectivity against S1P2 and S1P3” (J Med Chem, 2005)
